Assay [1] addresses T1, Urokinase-type plasminogen activator (Homo sapiens, UniProt P00749). Nature of the assay: Inhibition constant against Urokinase.
For assay [2], the target named is Prothrombin (Bos taurus, UniProt P00735). Nature of the assay: Inhibition constant against bovine thrombin.
The target in assay [3] is T2, Serine protease 1 (Bos taurus, UniProt P00760).
T2 sequence (P00760 whole entry): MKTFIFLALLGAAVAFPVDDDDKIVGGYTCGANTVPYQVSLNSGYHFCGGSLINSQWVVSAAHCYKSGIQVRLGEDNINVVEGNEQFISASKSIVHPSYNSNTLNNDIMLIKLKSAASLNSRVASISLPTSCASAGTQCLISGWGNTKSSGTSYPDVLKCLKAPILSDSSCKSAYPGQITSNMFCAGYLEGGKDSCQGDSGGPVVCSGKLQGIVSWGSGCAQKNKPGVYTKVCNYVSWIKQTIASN
Nature of the assay: Inhibition constant against bovine trypsin.

The target of assay [4] is Plasminogen (Homo sapiens, UniProt P00747). The assay is described as follows: Inhibition constant against human plasminogen. In short, it runs like this:
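Amidase assay with plasmin on N-benzoyl-DL-arginine p-nitroanilide (BAPNA), run at pH 7.6 and 37 °C. Ki was derived from a Dixon plot of reciprocal initial velocities against inhibitor concentrations at two substrate levels.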

Assay [5] deals with HEp-2. Nature of the assay: Minimum concentration required for the complete blockage of virus induced cell […]; cytotoxic at 100 uM. Format: functional, cell-based. Particulars: Homo sapiens.
Assay [6] has as its system HEp-2. The assay is described as follows: Minimum concentration required for the complete blockage of virus induced cell […]; NB means no blockage of cell fusion at the highest concentration where there is cytotoxicity at 100 uM. Format: functional, cell-based. Particulars: Homo sapiens.
Assay [7] has as its target T1, Urokinase-type plasminogen activator. The assay is described as follows: Inhibition constant against Urokinase; nonlinear kinetics. In short, it runs like this: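 Amidase assay with urokinase on the substrate L-pyroglutamylglycyl-L-arginine p-nitroanilide (S-2444), run at pH 8.1 and 37 °C. Ki was read from a Dixon plot: the reciprocal of initial velocity was plotted against inhibitor concentration at two substrate concentrations.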

Assay [8] deals with HEp-2. Nature of the assay: Minimum concentration required for the complete blockage of virus induced cell […]; NB means no blockage of cell fusion at the highest concentration where there is cytotoxicity at 10 uM. Particulars: Homo sapiens. Format: functional, cell-based.
In assay [9] the test system is HEp-2. Nature of the assay: Minimum concentration required for the complete blockage of virus induced cell division. Format: functional, cell-based. Particulars: Homo sapiens. The procedure, abridged: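 HEp-2 cells (MEM + 10% FBS, passages 370–376, mycoplasma-free) seeded to ~10^6 cells/well at 72 h; RS virus A2 strain adsorbed at 0.1 MOI for 2 h at 36 °C. Wells rinsed, then given inhibitor at 100, 10, 1.0, 0.5 or 0.1 in MEM with 2% FBS and 1% Me2SO. Fusion blockage and toxicity scored at 72 h.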

Consider 27 molecules from ChEMBL document CHEMBL1122336, “Aromatic amidines: comparison of their ability to block respiratory syncytial virus induced cell fusion and to inhibit plasmin, urokinase, thrombin, and trypsin” (J Med Chem, 1983).

SMILES strings stand for the structures.

A word on the Ki: it is the equilibrium dissociation constant of an inhibitor or competing ligand from its target.

Sequence of Plasminogen (P00747 97-580 limits assumed): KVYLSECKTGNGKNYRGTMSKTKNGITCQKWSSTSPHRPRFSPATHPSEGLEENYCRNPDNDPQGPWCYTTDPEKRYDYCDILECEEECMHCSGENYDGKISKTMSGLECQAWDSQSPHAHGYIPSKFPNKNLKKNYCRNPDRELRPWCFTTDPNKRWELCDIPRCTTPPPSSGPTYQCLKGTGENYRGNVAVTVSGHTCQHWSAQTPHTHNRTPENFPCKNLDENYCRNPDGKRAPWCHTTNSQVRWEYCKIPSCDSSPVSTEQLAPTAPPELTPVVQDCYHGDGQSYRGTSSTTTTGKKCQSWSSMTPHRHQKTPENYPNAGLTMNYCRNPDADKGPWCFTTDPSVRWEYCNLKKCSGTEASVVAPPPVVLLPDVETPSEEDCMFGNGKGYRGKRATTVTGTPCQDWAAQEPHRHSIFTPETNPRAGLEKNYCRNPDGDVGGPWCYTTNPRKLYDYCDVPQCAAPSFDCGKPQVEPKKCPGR
Sequence of Plasminogen (P00747 581-810 limits assumed): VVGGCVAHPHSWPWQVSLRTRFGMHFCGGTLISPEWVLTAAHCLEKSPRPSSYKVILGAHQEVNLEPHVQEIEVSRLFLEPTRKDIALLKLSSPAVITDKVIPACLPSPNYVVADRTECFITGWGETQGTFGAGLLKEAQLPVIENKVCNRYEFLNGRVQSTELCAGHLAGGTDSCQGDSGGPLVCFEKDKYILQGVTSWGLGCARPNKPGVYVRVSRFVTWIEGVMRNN

For the molecule `N=C(N)c1ccc2[nH]ccc2c1`, the Ki in assay [1] came to 131 µM; in [2], 7.68 µM; in assay [3] it was 29.1 µM; in [4], 112 µM.
Regarding `CCn1ccc2cc(C(=N)N)ccc21`, the Concentration in [5] came out at 10 µM. The Ki in [1] is 280 µM; in assay [2], 42.8 µM; in assay [3], 137 µM; in assay [4], more than 400 µM.
As to `N=C(N)c1ccc(OCCOc2ccc(-c3nc4ccc(C(=N)N)cc4[nH]3)cc2)cc1`, the Ki amounted to 12 µM in [1] and 3.9 µM in assay [4].
As to `N=C(N)c1ccc2c(ccn2Cc2ccccc2)c1`, the Concentration result in [6] is “Cytotoxic”. For the same molecule, the Ki in [1] was 191 µM; in assay [2], 20.1 µM; in assay [3] it was 15.4 µM; in [4], 844 µM.
With `N=C(N)c1ccc(Cn2ccc3ccccc32)cc1`, in assay [5], the Concentration stood at 1 µM. Moreover, the Ki in assay [2] was 13.1 µM; in assay [4], 111 µM.
`N=C(N)c1ccc2c(ccn2Cc2cccc([N+](=O)[O-])c2)c1`: the Concentration in [5] was 10 µM. The Ki in [2] was 6.39 µM; in [3] it was 7.77 µM; in [4], more than 100 µM.
Regarding `N=C(N)c1ccc2[nH]c(Oc3ccc(-c4nc5cc(C(=N)N)ccc5[nH]4)cc3)nc2c1`, in [6], the Concentration entry is given as “Cytotoxic”. For the same molecule, the Ki entry in [7] is “nonlinear kinectics”; in [2] it was 3.94 µM; in [3], 4.67 µM; in assay [4], approximately 200 µM.
Take `CC(=O)c1c[nH]c2cc(C(=N)N)ccc12`: the Concentration result in assay [6] is recorded as “Cytotoxic”. In addition, the Ki is more than 100 µM in assay [1], 1890 µM in assay [2], more than 1000 µM in assay [3] and more than 1000 µM in assay [4].
In the case of `Cn1ccc2cc(C(=N)N)ccc21`, the Ki in assay [1] was 196 µM; in assay [2] it was 35.2 µM; in assay [3] it was 85.3 µM; in [4], more than 1000 µM.
In turn, `N=C(N)c1ccc2c(ccn2Cc2ccc([N+](=O)[O-])cc2N)c1` returned a Concentration in assay [5] of 10 µM. For the same molecule, the Ki in [1] is 40 µM; in [2], 4.8 µM; in assay [3], 5.31 µM; in assay [4] it was 100 µM.
As to `CCC(=O)c1cc2ccc(C(=N)N)cc2[nH]1`, the Concentration entry in assay [6] is on record as “Cytotoxic”. Moreover, the Ki stood at 40.3 µM in assay [1], 55 µM in assay [2], 15.3 µM in assay [3] and 61.5 µM in assay [4].
In the same order, the values of `N=C(N)c1ccc2c(C(=O)c3ccccc3)c[nH]c2c1` are “Cytotoxic”, 267 µM, 176 µM, more than 100 µM and more than 200 µM.
Turning to `N=C(N)c1ccc(Cn2ccc3cc(C(=N)N)ccc32)cc1`, the Concentration in [5] was determined as 10 µM. The Ki in [2] stood at 24.8 µM; in [3], 3.18 µM; in [4], 60 µM.
Regarding `N=C(N)c1ccc(Cn2ccc3cc([N+](=O)[O-])ccc32)cc1`, the Concentration result in assay [6] is “Cytotoxic”. Moreover, the Ki in [1] is more than 200 µM; in assay [2], 164 µM; in assay [3] it was 3.44 µM; in [4], more than 400 µM.
Regarding `N=C(N)c1ccc(OCCOc2ccc(-c3nc4cc(C(=N)N)ccc4[nH]3)cc2)cc1`, the Concentration in assay [5] amounted to 10 µM.
On to `N=C(N)c1ccc(OCCCCCOc2ccc(-c3nc4cc(C(=N)N)ccc4[nH]3)cc2)cc1`, for which, in assay [8], the Concentration entry is “Cytotoxic”. In addition, the Ki in [1] was determined as 8 µM; in assay [4], 3.83 µM.
Regarding `N=C(N)c1ccc(OCCCCOc2ccc(-c3nc4ccc(C(=N)N)cc4[nH]3)cc2)cc1`, the Ki was 4.47 µM in assay [1] and 8.18 µM in assay [4].
In assay [5], `N=C(N)c1cccc(Cn2ccc3cc(C(=N)N)ccc32)c1` registered a Concentration of 10 µM. Besides, the Ki in [2] was found to be 22.4 µM; in assay [3], 8.29 µM; in assay [4], 65.6 µM.
Regarding `N=C(N)c1ccc(OCCCOc2ccc(-c3nc4ccc(C(=N)N)cc4[nH]3)cc2)cc1`, the results for the Ki in [1] and in assay [4] were 17.8 µM and 8.19 µM, respectively.
For the molecule `N=C(N)c1ccc(Cn2ccc3cc(C(=N)N)ccc32)c(Cl)c1`, the Concentration in [5] turned out to be 10 µM. Further, the Ki is 47.8 µM in [2], 5.31 µM in assay [3] and more than 700 µM in [4].
For `N=C(N)c1ccc2nc(Cc3nc4ccc(C(=N)N)cc4[nH]3)[nH]c2c1`, the Concentration in assay [9] came to 0.5 µM. The same molecule yielded a Ki in assay [4] of 2.65 µM.
For the molecule `N=C(N)c1ccc2c(ccn2Cc2cccc(N)c2)c1`, the Concentration result in assay [6] is given as “Cytotoxic”. Besides, the values for the Ki in assay [2], in [3] and in [4] were 15.4 µM, 16.8 µM and 164 µM, respectively.
For `N=C(N)c1ccc(OCCCCOc2ccc(-c3nc4cc(C(=N)N)ccc4[nH]3)cc2)cc1`, the Concentration entry in [8] is “Cytotoxic”.
Turning to `N=C(N)c1ccc2c(C=O)c[nH]c2c1`, the Ki is 10.6 µM in [1], more than 1000 µM in assay [2], 25.5 µM in assay [3] and 43 µM in assay [4].
As to `N=C(N)c1ccc2c(C(=O)C(F)(F)F)c[nH]c2c1`, the Concentration entry in assay [6] was “Cytotoxic”. Also, the Ki in [1] is more than 100 µM; in assay [2], 1510 µM; in [3], more than 1000 µM; in assay [4], more than 1000 µM.
`N=C(N)c1ccc2c(ccn2CCCCn2ccc3cc(C(=N)N)ccc32)c1` returned a Concentration in assay [5] of 10 µM. Moreover, the Ki is 9.96 µM in assay [1], 11.1 µM in assay [2], 3.2 µM in assay [3] and 2.93 µM in assay [4].
`N=C(N)c1ccc(OCCCOc2ccc(-c3nc4cc(C(=N)N)ccc4[nH]3)cc2)cc1`: the Concentration in [5] worked out at 10 µM.
